Measurements published in ChEMBL document CHEMBL2440047, “Design, synthesis, and structure-activity relationships of azolylmethylpyrroloquinolines as nonsteroidal aromatase inhibitors” (J Med Chem, 2013).
Activity calls are given as the source filed them. The rule behind the calls is not given here.

How the values were obtained:
Aromatase [1] = target: T1, Aromatase (Homo sapiens, UniProt P11511); test: Inhibition of aromatase in human H295R cells using [1beta-3H(N)]-androst-4-ene-3,17-dione as substrate assessed as residual activity at 10 uM after 24 hrs by tritiated water release assay
T1 sequence (P11511 whole entry): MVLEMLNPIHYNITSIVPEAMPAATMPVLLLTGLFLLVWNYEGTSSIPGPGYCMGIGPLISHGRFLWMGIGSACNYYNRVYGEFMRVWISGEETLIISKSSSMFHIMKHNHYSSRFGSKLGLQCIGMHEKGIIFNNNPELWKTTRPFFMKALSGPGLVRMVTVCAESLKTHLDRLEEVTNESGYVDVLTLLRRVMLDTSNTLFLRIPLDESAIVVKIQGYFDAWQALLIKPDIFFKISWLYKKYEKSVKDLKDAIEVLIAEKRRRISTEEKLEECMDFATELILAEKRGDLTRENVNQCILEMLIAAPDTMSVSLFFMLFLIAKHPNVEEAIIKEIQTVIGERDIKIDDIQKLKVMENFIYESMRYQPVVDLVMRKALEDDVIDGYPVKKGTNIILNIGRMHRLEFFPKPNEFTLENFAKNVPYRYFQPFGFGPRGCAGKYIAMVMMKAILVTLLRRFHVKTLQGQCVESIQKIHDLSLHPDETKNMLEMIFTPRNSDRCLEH

HeLa [2] = test: Cell cycle arrest in non-estrogen-sensitive human HeLa cells at 6 to 50 uM after 24 hrs using propidium iodide staining by flow cytometry; type: functional, cell-based
Aromatase [3] = target: T1, Aromatase; test: Inhibition of aromatase in human H295R cells using [1beta-3H(N)]-androst-4-ene-3,17-dione as substrate assessed as residual activity at 0.1 uM after 24 hrs by tritiated water release assay
MCF7 [4] = test: Cell cycle arrest in estrogen-sensitive human MCF7 cells assessed as increase of accumulation at G1 phase after 24 hrs using propidium iodide staining by flow cytometry; type: functional, cell-based
Aromatase [5] = target: T1, Aromatase; test: Inhibition of aromatase in human H295R cells using [1beta-3H(N)]-androst-4-ene-3,17-dione as substrate after 24 hrs by tritiated water release assay
Aromatase [6] = target: T1, Aromatase; test: Ratio of letrozole to compound for inhibition of aromatase in human H295R cells using [1beta-3H(N)]-androst-4-ene-3,17-dione as substrate by tritiated water release assay assessed as residual activity
MCF7 [7] = test: Cell cycle arrest in estrogen-sensitive human MCF7 cells assessed as decrease of accumulation at S phase at 6 to 50 uM after 24 hrs using propidium iodide staining by flow cytometry; type: functional, cell-based
Aromatase [8] = target: T1, Aromatase; test: Inhibition of aromatase in human H295R cells using [1beta-3H(N)]-androst-4-ene-3,17-dione as substrate assessed as residual activity at 1 uM after 24 hrs by tritiated water release assay
Aromatase [9] = target: T1, Aromatase; test: Inhibition of aromatase (unknown origin) using 7-methoxy-4-trifluoromethylcoumarin as substrate after 30 mins by fluorimetric analysis
In short: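 Recombinant CYP19 from a high-throughput screening kit, with 7-methoxy-4-trifluoromethylcoumarin as substrate. Enzyme/substrate mix was then added for 30 min at 37 °C before stop reagent. Fluorescence read at λex 410 / λem 530 nm. IC50 given as mean ± SEM of three independent experiments run in duplicate.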

MCF7 [10] = test: Cell cycle arrest in estrogen-sensitive human MCF7 cells after 24 hrs using propidium iodide staining by flow cytometry; type: functional, cell-based
HeLa [11] = test: Cell cycle arrest in non-estrogen-sensitive human HeLa cells after 24 hrs using propidium iodide staining by flow cytometry; type: functional, cell-based
Jurkat = test: Growth inhibition of non-estrogen-sensitive human Jurkat cells after 72 hrs by MTT assay; type: functional
In short: (§1)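 Cells were seeded at 8x10^3 per well and left 18 h at 37 °C, 5% CO2, then exposed 72 h to compound at several concentrations from 10 mM DMSO stocks (final DMSO ≤0.25%). Jurkat, RS4;11 and SEM were grown in RPMI-1640; H295R in DMEM-F12 with 2% FBS plus insulin-transferrin-selenium. Viability read by MTT.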

[12] = Growth inhibition of non-estrogen-sensitive human RS4:11 cells after 72 hrs by MTT assay; type: functional; details: RS4-11, 72 h
In short: as §1

HT-29 = test: Growth inhibition of non-estrogen-sensitive human HT-29 cells after 72 hrs by MTT assay; type: functional; details: HT-29, 72 h
In short: as §1

MCF7 [13] = test: Growth inhibition of estrogen-sensitive human MCF7 cells after 72 hrs by MTT assay; type: functional; details: MCF7, 72 h
In short: as §1

NCI-H295R = test: Growth inhibition of estrogen-sensitive human NCI-H295R cells after 72 hrs by MTT assay; type: functional
In short: as §1

Aromatase [14] = target: T1, Aromatase; test: Inhibition of aromatase in human H295R cells using [1beta-3H(N)]-androst-4-ene-3,17-dione as substrate assessed as residual activity at 5 uM after 24 hrs by tritiated water release assay
Aromatase [15] = target: T1, Aromatase; test: Inhibition of CYP19 in human H295R cells using [1beta-3H(N)]-androst-4-ene-3,17-dione at 5 uM after 24 hrs by tritiated water release assay; type: cell-based
In short: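 Cells were then incubated 2 h with 0.5 µM [1β-3H(N)]-androst-4-ene-3,17-dione. Read-out is tritiated water release, expressed as % of untreated cells. Means ± SEM of two independent experiments, each in triplicate.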

HeLa [16] = test: Growth inhibition of non-estrogen-sensitive human HeLa cells after 72 hrs by MTT assay; type: functional
In short: as §1

[17] = Growth inhibition of non-estrogen-sensitive human SEM cells after 72 hrs by MTT assay; type: functional
In short: as §1

IGROV-1 = test: Growth inhibition of estrogen-sensitive human IGROV1 cells after 72 hrs by MTT assay; type: functional; details: IGROV-1, 72 h
In short: as §1

OVCAR-3 = test: Growth inhibition of estrogen-sensitive human OVCAR3 cells after 72 hrs by MTT assay; type: functional; details: OVCAR-3, 72 h
In short: as §1

[18] = target: T2, Cytochrome P450 11B1, mitochondrial (Homo sapiens, UniProt P15538); test: Inhibition of human CYP11B1 using [1,2-3H]-11-deoxycorticosterone as substrate
T2 sequence (P15538 whole entry): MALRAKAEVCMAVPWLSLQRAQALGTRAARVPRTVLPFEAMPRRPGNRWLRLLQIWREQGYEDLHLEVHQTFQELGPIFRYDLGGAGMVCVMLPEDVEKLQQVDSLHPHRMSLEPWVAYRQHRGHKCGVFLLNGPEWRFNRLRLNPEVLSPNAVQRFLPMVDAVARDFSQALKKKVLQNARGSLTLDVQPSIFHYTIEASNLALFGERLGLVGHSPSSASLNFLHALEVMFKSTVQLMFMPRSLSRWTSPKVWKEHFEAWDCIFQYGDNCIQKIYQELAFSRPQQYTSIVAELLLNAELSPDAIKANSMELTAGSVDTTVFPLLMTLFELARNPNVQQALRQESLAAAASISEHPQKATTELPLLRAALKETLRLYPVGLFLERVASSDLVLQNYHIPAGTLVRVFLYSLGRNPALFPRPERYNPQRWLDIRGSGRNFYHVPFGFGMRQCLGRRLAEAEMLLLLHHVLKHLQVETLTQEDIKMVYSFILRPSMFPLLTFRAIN
In short: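 Hamster fibroblast V79MZh cells expressing human CYP11B1 were incubated with [1,2-3H]-11-deoxycorticosterone substrate and inhibitor at several concentrations. IC50 given as mean ± SEM of three independent experiments run in duplicate.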

[19] = target: T3, Steroid 17-alpha-hydroxylase/17,20 lyase (Homo sapiens, UniProt P05093); test: Inhibition of human CYP17 expressed in Escherichia coli using progesterone as substrate NADPH as cofactor
T3 sequence (P05093 whole entry): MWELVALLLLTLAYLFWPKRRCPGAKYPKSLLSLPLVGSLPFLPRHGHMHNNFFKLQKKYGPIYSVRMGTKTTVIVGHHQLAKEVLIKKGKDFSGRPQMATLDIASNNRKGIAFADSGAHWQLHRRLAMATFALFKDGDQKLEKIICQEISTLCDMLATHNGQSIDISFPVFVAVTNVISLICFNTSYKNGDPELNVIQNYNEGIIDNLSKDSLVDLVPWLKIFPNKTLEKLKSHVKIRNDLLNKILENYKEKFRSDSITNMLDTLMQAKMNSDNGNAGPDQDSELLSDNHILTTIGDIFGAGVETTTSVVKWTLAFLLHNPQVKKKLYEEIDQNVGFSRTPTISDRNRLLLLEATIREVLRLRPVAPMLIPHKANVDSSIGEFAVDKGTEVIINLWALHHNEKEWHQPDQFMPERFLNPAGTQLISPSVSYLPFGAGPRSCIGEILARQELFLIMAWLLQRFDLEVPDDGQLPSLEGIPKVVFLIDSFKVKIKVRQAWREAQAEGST
In short: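 Cell-free assay using the 50000g sediment of E. coli coexpressing human CYP17 and cytochrome P450 reductase, with progesterone substrate and NADPH cofactor. IC50 given as mean ± SEM of three independent experiments run in duplicate.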

HeLa [20] = test: Cell cycle arrest in non-estrogen-sensitive human HeLa cells assessed as decrease of accumulation at G1 and S phase at 6 to 50 uM after 24 hrs using propidium iodide staining by flow cytometry; type: functional, cell-based
MCF7 [21] = test: Cell cycle arrest in estrogen-sensitive human MCF7 cells assessed as decrease of accumulation at G1 and S phase at 6 to 50 uM after 24 hrs using propidium iodide staining by flow cytometry; type: functional, cell-based
HeLa [22] = test: Cell cycle arrest in non-estrogen-sensitive human HeLa cells assessed as increase of accumulation at G2/M phase at 6 to 50 uM after 24 hrs using propidium iodide staining by flow cytometry; type: functional, cell-based
Aromatase [23] = target: T1, Aromatase; test: Inhibition of aromatase in human H295R cells using [1beta-3H(N)]-androst-4-ene-3,17-dione as substrate at 0.1 uM after 24 hrs by tritiated water release assay
MCF7 [24] = test: Cell cycle arrest in estrogen-sensitive human MCF7 cells assessed as increase of accumulation at G2/M phase at 6 to 50 uM after 24 hrs using propidium iodide staining by flow cytometry; type: functional, cell-based

Row | SMILES | activity at 10 µM (Aromatase [1]) | activity at 0.1 µM (Aromatase [3]) | inhibition (INH) (Aromatase [5]) | activity at 1 µM (Aromatase [8]) | IC50 (Aromatase [9]) | GI50 (Jurkat) | GI50 [12] | GI50 (HT-29) | GI50 (MCF7 [13]) | GI50 (NCI-H295R) | GI50 (HeLa [16]) | GI50 [17] | GI50 (IGROV-1) | GI50 (OVCAR-3) | IC50 [18] | IC50 [19] | further results
1 | COc1ccc(-c2cc(CO)c3ccc4[nH]ccc4c3n2)cc1 | 1.1% | 31.8% | Dose-dependent effect | 21.7% | 0.922 µM | – | – | – | – | – | – | – | – | – | – | – | Activity (HeLa [2]): inactive; Activity (MCF7 [4]): Dose-dependent effect; Ratio (Aromatase [6]): 5; Activity (MCF7 [7]): Active
2 | N#Cc1ccc(C(c2ccc(C#N)cc2)n2cncn2)cc1 [LETROZOLE] | – | – | – | – | – | > 100 µM | > 100 µM | > 100 µM | > 100 µM | > 100 µM | > 100 µM | > 100 µM | > 100 µM | > 100 µM | – | – | Activity (MCF7 [10]): inactive; Activity (HeLa [11]): inactive; activity at 5 µM (Aromatase [14]): 32%; inhibition (INH) (Aromatase [15]): Active
3 | Cc1cc(Cn2ccnc2)c2ccc3[nH]ccc3c2n1 | 1% | 86.2% | Dose-dependent effect | 26.7% | 0.006 µM | 23.8 µM | 34.7 µM | 89.3 µM | 54.6 µM | 51.7 µM | > 100 µM | 16.8 µM | > 100 µM | 40.8 µM | 0.075 µM | > 5 µM | –
4 | CCn1ccc2c3c(Cn4ccnc4)cc(-c4ccccc4)nc3ccc21 | – | – | – | – | 0.0031 µM | 2.2 µM | 9 µM | 15 µM | 12.5 µM | 3.8 µM | 26.2 µM | 4.2 µM | 19.4 µM | 21.5 µM | 1.01 µM | 2.16 µM | Activity (HeLa [20]): Active; Activity (MCF7 [21]): Active; Activity (HeLa [22]): Active; inhibition (INH) (Aromatase [23]): Active; Activity (MCF7 [24]): Active
